Experimental data reported in ChEMBL document CHEMBL1138075 (Bioorg Med Chem Lett, 2006).
Each block holds one molecule with its values, some of them ahead of it. Activity calls are given as the source filed them. The calls are words filed in the database; no cut-off is given here. Square brackets hold non-standard residues; d marks the D form. Peptide text beside a SMILES is read from it. Thz = O=C(O)[C@@H]1CSCN1

Key:
[1] = biological target: T1, Glutamate NMDA receptor (Rattus norvegicus) (UniProt P35439+Q00959+Q00960+Q00961+Q62645+Q8VHN2+Q9R1M7); assay: Displacement of L[3H]glutamate from GluR in rat brain synaptic membrane up to 100 uM; format: cell membranes
Summary of the method: (§1)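 Competitive radioligand binding to glutamate receptors: displacement of L-[³H]glutamate from rat brain synaptic membranes, with test concentrations up to 100 μM.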

[2] = biological target: T1, Glutamate NMDA receptor (Rattus norvegicus); assay: (§2) Displacement of L[3H]glutamate from GluR in rat brain synaptic membrane; format: cell membranes; summary of the method: as §1
[3] = system: Hippocampal neurone; assay: Protection of rat hippocampal neurons from oxygen-glucose deprivation; format: functional, tissue-based; details: Hippocampus
Summary of the method: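 Cultured rat hippocampal neurons were subjected to oxygen-glucose deprivation injury, and neuronal survival was assessed with test agent present.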

[4] = biological target: T1, Glutamate NMDA receptor (Rattus norvegicus); assay: Protection of rat hippocampal neurons from NMDA excitotoxicity; format: functional, tissue-based; details: Hippocampus
Summary of the method: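 Neuronal death was induced in cultured rat hippocampal neurons by exposure to NMDA (100 µM), and neuronal survival was scored with test agent present.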

[5] = biological target: T1, Glutamate NMDA receptor (Rattus norvegicus); assay: Binding affinity to GluR in rat brain synaptic membranes at 100 uM
[6] = biological target: Glutamate NMDA receptor; assay: as §2; format: cell membranes; summary of the method: as §1

- Activity [1]: inactive
SMILES: CCC[C@@]1(C(=O)N[C@@H](CCC(=O)O)C(=O)O)CCCN1C(=O)CN

- Activity [2]: inactive
SMILES: CC1(C)SC[C@@H](C(=O)N[C@@H](CCC(=O)O)C(=O)O)N1C(=O)CN

- Activity [5]: inactive
SMILES: NCC(=O)N1CCC[C@@H]1C(=O)N[C@@H](CCC(=O)O)C(=O)O
- Activity [3]: Active
- Activity [4]: Active

- Ki [6]: 0.33 µM
SMILES: CC1(C)CC[C@H](C(=O)N[C@@H](CCC(=O)O)C(=O)O)N1C(=O)CN

- Activity [2]: inactive
SMILES: NCC(=O)N1CSC[C@H]1C(=O)N[C@@H](CCC(=O)O)C(=O)O (H-Gly-[Thz]-Glu-OH)

- Activity [5]: inactive
SMILES: NCC(=O)N1CCC[C@H]1C(=O)N[C@H](CCC(=O)O)C(=O)O
- Activity [3]: Active
- Activity [4]: Active

- Activity [1]: inactive
SMILES: NCC(=O)N1CCC[C@]12CCN([C@@H](CCC(=O)O)C(=O)O)C2=O

- Ki [6]: 31.2 µM
SMILES: C[C@@]1(C(=O)N[C@@H](CCC(=O)O)C(=O)O)CCCN1C(=O)CN (stereo in doubt; 1) [TROFINETIDE]

- Ki [6]: 3.79 µM
SMILES: CC1(C)CC[C@@H](C(=O)N[C@@H](CCC(=O)O)C(=O)O)N1C(=O)CN
